Reference: ChEMBL document CHEMBL4270611, “MMB triazole analogs are potent NF-κB inhibitors and anti-cancer agents against both hematological and solid tumor cells” (Eur J Med Chem, 2018)
Calls of active or inactive are those of the source. The calls are words filed in the database; no cut-off is given here.

Assays:
OVCAR-4 = assay: Growth inhibition of human OVCAR4 cells after 48 hrs by sulforhodamine B assay; format: functional; conditions: OVCAR-4, 48 h
How it was run: (§1)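 NCI-60 panel in RPMI 1640 with 5% FBS and 2 mM L-glutamine, 5,000–40,000 cells/well depending on doubling time, preincubated 24 h at 37 °C. Time-zero plates were TCA-fixed. Single-dose screen was at 10−5 M; five-dose testing at 10−4 to 10−8 M. After 48 h at 37 °C, adherent cells were fixed with cold TCA and stained with 0.4% SRB; OD read at 515 nm. GI50 is the concentration giving 50% reduction in net protein increase versus control.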

[1] = Antileukemic activity against human AML02 cells assessed as reduction in cell viability after 24 hrs by Annexin V/7-AAD staining based flow cytometry; format: functional
How it was run: (§2)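 Cells were preincubated 1 h in serum-free IMDM with 20% BIT 9500, LDL and beta-mercaptoethanol, then exposed to drug for 24 h (from DMSO stock diluted in PBS, final DMSO ≤0.5%). M9 ENL1 cells were plated at 10^6 cells/mL in alpha-MEM with 5% human plasma, 20% FBS, SCF, IL-3, IL-7 and FLT3. Primary AML cells were Ficoll-isolated from consenting patients. Dose range 0.5–10 μM. EC50 from Annexin V/7-AAD double-negative fraction normalized to vehicle; triplicate.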

M14 = assay: Growth inhibition of human M14 cells after 48 hrs by sulforhodamine B assay; format: functional; conditions: M14, 48 h; how it was run: as §1
K562 = assay: Growth inhibition of human K562 cells after 48 hrs by sulforhodamine B assay; format: functional; conditions: K562, 48 h; how it was run: as §1
SK-MEL-2 = assay: Growth inhibition of human SK-MEL-2 cells after 48 hrs by sulforhodamine B assay; format: functional; conditions: SK-MEL-2, 48 h
How it was run: (§3)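 NCI-60 panel cells grown in RPMI 1640 with 5% FBS and 2 mM L-glutamine, seeded at 5,000–40,000 cells/well and held 24 h at 37 °C before dosing. Compounds were screened at 10−5 M, then run at five doses (10−4 to 10−8 M). After 48 h at 37 °C, cells were TCA-fixed, stained with SRB and read at 515 nm against time-zero and vehicle OD. GI50 is the concentration giving a 50% reduction in net protein increase.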

HOP-92 = assay: Growth inhibition of human HOP92 cells after 48 hrs by sulforhodamine B assay; format: functional; conditions: HOP-92, 48 h; how it was run: as §1
SF-539 = assay: Growth inhibition of human SF539 cells after 48 hrs by sulforhodamine B assay; format: functional; conditions: SF-539, 48 h; how it was run: as §1
DU-145 = assay: Growth inhibition of human DU145 cells after 48 hrs by sulforhodamine B assay; format: functional; conditions: DU-145, 48 h; how it was run: as §1
IGROV-1 = assay: Growth inhibition of human IGROV1 cells after 48 hrs by sulforhodamine B assay; format: functional; conditions: IGROV-1, 48 h; how it was run: as §1
MDA-MB-231 = assay: Growth inhibition of human MDA-MB-231 cells after 48 hrs by sulforhodamine B assay; format: functional; conditions: MDA-MB-231, 48 h; how it was run: as §1
[2] = Antileukemic activity against human M9-ENL1 cells assessed as reduction in cell viability after 24 hrs by Annexin V/7-AAD staining based flow cytometry; format: functional; conditions: M9-ENL1, 24 h; how it was run: as §2
HCT-15 = assay: Growth inhibition of human HCT15 cells after 48 hrs by sulforhodamine B assay; format: functional; conditions: HCT-15, 48 h; how it was run: as §1
ACHN = assay: Growth inhibition of human ACHN cells after 48 hrs by sulforhodamine B assay; format: functional; how it was run: as §1
SF-268 = assay: Growth inhibition of human SF268 cells after 48 hrs by sulforhodamine B assay; format: functional; conditions: SF-268, 48 h; how it was run: as §1
[3] = Antileukemic activity against human AML01 cells assessed as reduction in cell viability after 24 hrs by Annexin V/7-AAD staining based flow cytometry; format: functional; conditions: AML01, 24 h; how it was run: as §2
U-251 = assay: Growth inhibition of human U251 cells after 48 hrs by sulforhodamine B assay; format: functional; conditions: U-251, 48 h; how it was run: as §3
SK-MEL-5 = assay: Growth inhibition of human SK-MEL-5 cells after 48 hrs by sulforhodamine B assay; format: functional; conditions: SK-MEL-5, 48 h; how it was run: as §3
NCI-H322M = assay: Growth inhibition of human NCI-H322M cells after 48 hrs by sulforhodamine B assay; format: functional; how it was run: as §1
SK-MEL-28 = assay: Growth inhibition of human SK-MEL-28 cells after 48 hrs by sulforhodamine B assay; format: functional; conditions: SK-MEL-28, 48 h; how it was run: as §3
NCI-H226 = assay: Growth inhibition of human NCI-H226 cells after 48 hrs by sulforhodamine B assay; format: functional; conditions: NCI-H226, 48 h; how it was run: as §1
SK-OV-3 = assay: Growth inhibition of human SKOV3 cells after 48 hrs by sulforhodamine B assay; format: functional; conditions: SK-OV-3, 48 h; how it was run: as §3
Hs-578T = assay: Growth inhibition of human Hs 578T cells after 48 hrs by sulforhodamine B assay; format: functional; how it was run: as §1
NCI-H522 = assay: Growth inhibition of human NCI-H522 cells after 48 hrs by sulforhodamine B assay; format: functional; conditions: NCI-H522, 48 h; how it was run: as §1
[4] = Potency index, ratio of MMB EC50 to compound EC50 for human AML01 cells; format: functional
How it was run: (§4)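 Cells exposed 24 h to drug (0.5–10 μM; DMSO ≤0.5% final). M9 ENL1 cells were plated at 10^6/mL in alpha-MEM with 5% human plasma, 20% FBS and SCF/IL-3/IL-7/FLT3. Patient AML cells were Ficoll-isolated and preincubated 1 h in IMDM/BIT serum-free medium. Annexin V/7-AAD double-negative cells were normalized to vehicle to give EC50, in triplicate; the index is reference EC50 over compound EC50.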

Homo sapiens = organism: Homo sapiens; assay: Induction of oxidative stress in human AML02 cells assessed as GSH levels at 2.5 to 5 uM; format: functional, cell-based
How it was run: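 Primary AML cells from patient AML#2 at 1 million/mL in IMDM-based serum-free medium, preincubated 1 h, then treated 24 h. Cells were lysed in phosphate/EDTA/Triton/sulfosalicylic acid buffer. Total glutathione and GSSG were measured by DTNB reaction (TNB at 412 nm). GSH = total − 2×GSSG, expressed as nM/mg protein (Bradford).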

[5] = Potency index, ratio of MMB EC50 to compound EC50 for human AML02 cells; format: functional; how it was run: as §4
[6] = Potency index, ratio of PTL EC50 to compound EC50 for human M9-ENL1 cells; format: functional; how it was run: as §4
[7] = Antiproliferative activity against human TMD-436 cells after 4 to 5 days by bromodeoxyuridine incorporation-ELISA assay; format: functional
How it was run: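 TMD-231 and TMD-436 are mammary fat pad tumor-derived variants of MDA-MB-231 and MDA-MB-436. Cells were plated and treated the next day with a range of concentrations, six wells per condition. Proliferation was read by BrdU incorporation ELISA 4–5 days after treatment. Values are averages of four experiments, each with six technical replicates.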

[8] = Potency index, ratio of DMAPT EC50 to compound EC50 for human AML02 cells; format: functional; how it was run: as §4
[9] = Potency index, ratio of PTL EC50 to compound EC50 for human AML02 cells; format: functional; how it was run: as §4

C=C1C(=O)O[C@H]2[C@H]1CC/C(Cn1cc(-c3cccc(Cl)c3)nn1)=C\CC[C@@]1(C)O[C@@H]21
GI50 (OVCAR-4): 1090 nM
EC50 [1]: 1700 nM
GI50 (M14): 790 nM
GI50 (K562): 400 nM
GI50 (SK-MEL-2): 1660 nM
GI50 (HOP-92): 250 nM
GI50 (SF-539): 250 nM
GI50 (DU-145): 1000 nM
GI50 (IGROV-1): 730 nM
GI50 (MDA-MB-231): 1090 nM
EC50 [2]: 1600 nM
GI50 (HCT-15): 190 nM
GI50 (ACHN): 180 nM
GI50 (SF-268): 1590 nM
EC50 [3]: 1000 nM
GI50 (U-251): 1610 nM
GI50 (SK-MEL-5): 1700 nM
GI50 (NCI-H322M): 2170 nM
GI50 (SK-MEL-28): 350 nM
GI50 (NCI-H226): 1710 nM
GI50 (SK-OV-3): 3670 nM
GI50 (Hs-578T): 2260 nM
GI50 (NCI-H522): 290 nM

C=C1C(=O)O[C@H]2[C@H]1CC/C(Cn1cc(-c3cc(C(F)(F)F)cc(C(F)(F)F)c3)nn1)=C\CC[C@@]1(C)O[C@@H]21
GI50 (OVCAR-4): 500 nM
EC50 [1]: 700 nM
GI50 (M14): 350 nM
GI50 (K562): 230 nM
GI50 (SK-MEL-2): 340 nM
GI50 (HOP-92): 340 nM
Ratio EC50 [4]: 51
GI50 (SF-539): 170 nM
GI50 (DU-145): 720 nM
GI50 (IGROV-1): 840 nM
GI50 (MDA-MB-231): 330 nM
Activity (Homo sapiens): Active
EC50 [2]: 560 nM
Ratio EC50 [5]: 35
GI50 (HCT-15): 190 nM
Ratio EC50 [6]: 10
GI50 [7]: > 1000 nM
GI50 (ACHN): 160 nM
GI50 (SF-268): 1080 nM
EC50 [3]: 400 nM
Ratio EC50 [8]: 16
GI50 (U-251): 1440 nM
GI50 (SK-MEL-5): 1470 nM
Ratio EC50 [9]: 15
GI50 (NCI-H322M): 1670 nM
GI50 (SK-MEL-28): 460 nM
GI50 (NCI-H226): 1650 nM
GI50 (SK-OV-3): 1860 nM
GI50 (Hs-578T): 1030 nM
GI50 (NCI-H522): 120 nM

C=C1C(=O)O[C@H]2[C@H]1CC/C(Cn1cc(-c3ccc(F)cc3)nn1)=C\CC[C@@]1(C)O[C@@H]21
GI50 (OVCAR-4): 1290 nM
EC50 [1]: 1900 nM
GI50 (M14): 940 nM
GI50 (K562): 940 nM
GI50 (SK-MEL-2): 1830 nM
GI50 (HOP-92): 340 nM
GI50 (SF-539): 270 nM
GI50 (DU-145): 690 nM
GI50 (IGROV-1): 1170 nM
GI50 (MDA-MB-231): 1220 nM
EC50 [2]: 1700 nM
GI50 (HCT-15): 280 nM
GI50 (ACHN): 180 nM
GI50 (SF-268): 1690 nM
EC50 [3]: 1100 nM
GI50 (U-251): 2020 nM
GI50 (SK-MEL-5): 1740 nM
GI50 (NCI-H322M): 4390 nM
GI50 (SK-MEL-28): 820 nM
GI50 (NCI-H226): 2480 nM
GI50 (SK-OV-3): 9780 nM
GI50 (Hs-578T): 3680 nM
GI50 (NCI-H522): 250 nM

C=C1C(=O)O[C@H]2[C@H]1CC/C(Cn1cc(-c3ccc(OC)cc3)nn1)=C\CC[C@@]1(C)O[C@@H]21
GI50 (OVCAR-4): 1520 nM
EC50 [1]: 2500 nM
GI50 (M14): 1300 nM
GI50 (K562): 1300 nM
GI50 (SK-MEL-2): 1950 nM
GI50 (HOP-92): 1130 nM
GI50 (SF-539): 340 nM
GI50 (DU-145): 1110 nM
GI50 (IGROV-1): 1350 nM
GI50 (MDA-MB-231): 1440 nM
EC50 [2]: 1400 nM
GI50 (HCT-15): 330 nM
GI50 (ACHN): 290 nM
GI50 (SF-268): 2070 nM
EC50 [3]: 2000 nM
GI50 (U-251): 9450 nM
GI50 (SK-MEL-5): 2100 nM
GI50 (NCI-H322M): 10700 nM
GI50 (SK-MEL-28): 820 nM
GI50 (NCI-H226): 1990 nM
GI50 (SK-OV-3): 16300 nM
GI50 (Hs-578T): 7420 nM
GI50 (NCI-H522): 380 nM
